Tests used:
Rattus norvegicus [1] = experiment: Analgesic activity in Wistar albino rat […] assessed as reaction time for tail withdrawal at 100 mg/kg, po after 30 mins by tail flick method; format: functional
Rattus norvegicus [2] = experiment: Toxicity in Wistar albino rat assessed as induction of gastric ulceration up to 3 g/kg, po after 8 hrs; format: organism-based, Stomach; conditions: in vivo, 3000 mg/kg
Summary of the method: (§1)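 Acute toxicity: albino rats of either sex in groups of six, oral doses from 100 up to 3000 mg kg^-1. Rats observed continuously for 8 h for changes in motor activity, ataxia, tremors, convulsions, sedation and lacrimation. Ulceration and haemorrhagic spots also inspected.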

Rattus norvegicus [3] = experiment: Analgesic activity in Wistar albino rat […] assessed as reaction time for tail withdrawal at 100 mg/kg, po after 180 mins by tail flick method; format: functional
Rattus norvegicus [4] = experiment: Antiinflammatory activity in Wistar albino rat assessed as inhibition of carrageenan-induced paw oedema at 100 mg/kg, po measured 0.5 hrs after carrageenan challenge; format: functional
Summary of the method: (§2)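 Albino rats, 6 per group, dosed orally at 100 mg kg^-1; ibuprofen 100 mg kg^-1 as standard. One hour after dosing, 0.1 ml of 1% carrageenan with 2% gum acacia in normal saline injected subplantar into the right hind paw. Paw volume measured by plethysmometer; % inhibition versus control calculated. One-way ANOVA with Dunnett's t test.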

Rattus norvegicus [5] = experiment: Antiinflammatory activity in Wistar albino rat assessed as inhibition of carrageenan-induced paw oedema at 100 mg/kg, po measured 2 hrs after carrageenan challenge; format: functional; summary of the method: as §2
Rattus norvegicus [6] = experiment: Analgesic activity in Wistar albino rat […] assessed as reaction time for tail withdrawal at 100 mg/kg, po after 60 mins by tail flick method; format: functional
Summary of the method: (§3)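 Rat tail-flick test: latency for the rat to withdraw its tail from hot water at 55 ± 0.5 °C. Drugs given orally. Reaction time in seconds read at 60, 90, 120 and 300 min after dosing. Treated animals compared with control and with a nimesulide standard. Wistar albino rats, 150-200 g, either sex; food withdrawn 12 h before and during testing.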

Rattus norvegicus [7] = experiment: Toxicity in Wistar albino rat assessed as induction of sedation up to 3 g/kg, po after 8 hrs; format: organism-based; conditions: in vivo, 3000 mg/kg; summary of the method: as §1
Rattus norvegicus [8] = experiment: Analgesic activity in Wistar albino rat […] assessed as increase in reaction time for tail withdrawal at 100 mg/kg, po after 300 mins by tail flick method; format: functional; summary of the method: as §3
Rattus norvegicus [9] = experiment: Toxicity in Wistar albino rat assessed as mortality up to 3 g/kg, po after 24 hrs; format: organism-based; conditions: in vivo, 3000 mg/kg
Summary of the method: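 Albino rats of either sex, six per group, dosed orally from 100 up to 3000 mg kg^-1 body weight. Animals were watched continuously for 8 h for signs of acute toxicity such as altered motor activity, ataxia, tremors, convulsions, sedation and lacrimation, and were checked for mortality over a 24 h period. Food was withheld for 12 h before dosing.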

Rattus norvegicus [10] = experiment: Antiinflammatory activity in Wistar albino rat assessed as inhibition of carrageenan-induced paw oedema at 100 mg/kg, po measured 1 hr after carrageenan challenge; format: functional; summary of the method: as §2
Rattus norvegicus [11] = experiment: Toxicity in Wistar albino rat assessed as induction of convulsions and tremors up to 3 g/kg, po after 8 hrs; format: organism-based; conditions: in vivo, 3000 mg/kg; summary of the method: as §1
Rattus norvegicus [12] = experiment: Analgesic activity in Wistar albino rat […] assessed as increase in reaction time for tail withdrawal at 100 mg/kg, po after 180 mins by tail flick method; format: functional
Rattus norvegicus [13] = experiment: Toxicity in Wistar albino rat assessed as effect on motor activity up to 3 g/kg, po after 8 hrs; format: organism-based; conditions: in vivo, 3000 mg/kg; summary of the method: as §1
Rattus norvegicus [14] = experiment: Toxicity in Wistar albino rat assessed as induction of haemorrhagic spots up to 3 g/kg, po after 8 hrs; format: organism-based; conditions: in vivo, 3000 mg/kg; summary of the method: as §1
Rattus norvegicus [15] = experiment: Analgesic activity in Wistar albino rat […] assessed as reaction time for tail withdrawal at 100 mg/kg, po after 300 mins by tail flick method; format: functional; summary of the method: as §3
Rattus norvegicus [16] = experiment: Antiinflammatory activity in Wistar albino rat assessed as inhibition of carrageenan-induced paw oedema at 100 mg/kg, po measured 4 hrs after carrageenan challenge; format: functional; summary of the method: as §2
Rattus norvegicus [17] = experiment: Antiinflammatory activity in Wistar albino rat assessed as inhibition of carrageenan-induced paw oedema at 100 mg/kg, po measured 5 hrs after carrageenan challenge; format: functional; summary of the method: as §2
Rattus norvegicus [18] = experiment: Analgesic activity in Wistar albino rat […] assessed as reaction time for tail withdrawal at 100 mg/kg, po after 120 mins by tail flick method; format: functional; summary of the method: as §3
Rattus norvegicus [19] = experiment: Antiinflammatory activity in Wistar albino rat assessed as inhibition of carrageenan-induced paw oedema at 100 mg/kg, po measured 3 hrs after carrageenan challenge; format: functional; summary of the method: as §2

| Compound | Activity (Rattus norvegicus [1]) | Activity (Rattus norvegicus [2]) | Activity (Rattus norvegicus [3]) | inhibition in vivo at 100 mg/kg (Rattus norvegicus [4]) | inhibition in vivo at 100 mg/kg (Rattus norvegicus [5]) | Activity (Rattus norvegicus [6]) | Activity (Rattus norvegicus [7]) | Activity (Rattus norvegicus [8]) | Activity (Rattus norvegicus [9]) | inhibition in vivo at 100 mg/kg (Rattus norvegicus [10]) | Activity (Rattus norvegicus [11]) | Activity (Rattus norvegicus [12]) | Activity (Rattus norvegicus [13]) | Activity (Rattus norvegicus [14]) | Activity (Rattus norvegicus [15]) | inhibition in vivo at 100 mg/kg (Rattus norvegicus [16]) | inhibition in vivo at 100 mg/kg (Rattus norvegicus [17]) | Activity (Rattus norvegicus [18]) | inhibition in vivo at 100 mg/kg (Rattus norvegicus [19]) |
| --- | --- | --- | --- | --- | --- | --- | --- | --- | --- | --- | --- | --- | --- | --- | --- | --- | --- | --- | --- |
| Cc1ccc2c(Cc3nn4c(/C=N/O)c(-c5ccc(Cl)cc5)nc4s3)coc2c1 | 2.483 s | Non-toxic | 2.717 s | 6% | 11.2% | 2.667 s | Non-toxic | -3.09% | Non-toxic | 5.19% | Non-toxic | 1.26% | Non-toxic | Non-toxic | 2.6 s | 11.1% | 31% | 2.633 s | 10% |
| Cc1ccc2c(Cc3nn4cc(-c5ccc(Br)cc5)nc4s3)coc2c1 | 2.65 s | Non-toxic | 2.7 s | 6% | 12% | 2.667 s | Non-toxic | 0% | Non-toxic | 10.3% | Non-toxic | 0.633% | Non-toxic | Non-toxic | 2.683 s | 11.1% | 22.5% | 2.583 s | 10.8% |
| Cc1ccc2c(Cc3nn4c(C=O)c(-c5ccc(Br)cc5)nc4s3)coc2c1 | 3.983 s | Non-toxic | 9.083 s | 1.15% | 11.2% | 4.433 s | Non-toxic | 181.4% | Non-toxic | 12.4% | Non-toxic | 238.53% | Non-toxic | Non-toxic | 7.55 s | 10.2% | 12.4% | 6.5 s | 10.8% |

Source: ChEMBL document CHEMBL1140193, “Synthesis and anti-inflammatory evaluation of methylene bridged benzofuranyl imidazo[2,1-b][1,3,4]thiadiazoles” (Eur J Med Chem, 2008)
